Measurements taken from ChEMBL document CHEMBL1125344, “(Pyridylcyanomethyl)piperazines as orally active PAF antagonists” (J Med Chem, 1992).

Columns and labels:
[1] = target: Platelet-activating factor receptor (Rattus norvegicus) (UniProt P46002); experiment: In vivo dose administered intravenously to inhibit PAF-induced hypotension (PAF-Antagonistic activity) in normotensive rats by 56%.; type: functional, organism-based
Summary of the method: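 Male Sprague-Dawley rats, 180-220 g, anesthetized with sodium pentobarbital ip; blood pressure recorded from left carotid artery. Compound given iv in saline (1 mL/kg) via femoral vein 3 min before PAF 0.5 μg/kg iv; initial dose 5 mg/kg. Percentage inhibition of PAF-induced hypotension calculated versus vehicle-treated controls.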

[2] = target: Platelet-activating factor receptor (Mus musculus) (UniProt Q62035); experiment: Oral dose required to inhibit PAF-induced mortality (PAF-Antagonistic activity)in mice by 50%.; type: functional; conditions: Mus sp.
Sequence of Platelet-activating factor receptor (Mus musculus) (Q62035 whole entry): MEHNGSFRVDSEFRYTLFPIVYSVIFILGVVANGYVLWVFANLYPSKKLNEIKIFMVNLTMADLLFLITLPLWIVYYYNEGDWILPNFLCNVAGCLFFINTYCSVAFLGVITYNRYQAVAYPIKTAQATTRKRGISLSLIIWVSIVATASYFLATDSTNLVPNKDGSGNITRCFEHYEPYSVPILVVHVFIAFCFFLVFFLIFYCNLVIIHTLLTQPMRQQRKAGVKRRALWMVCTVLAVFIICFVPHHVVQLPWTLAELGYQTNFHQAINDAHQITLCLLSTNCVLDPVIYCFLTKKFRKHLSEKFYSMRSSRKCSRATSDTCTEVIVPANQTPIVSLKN
Summary of the method: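 Male Swiss mice, 22-26 g, in groups of 10. Compound or saline given po (20 mL/kg) 60 min before C18-PAF 100 µg/kg plus propranolol 1 mg/kg by tail vein. ID50 from percent inhibition of mortality versus controls.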

[3] = target: Platelet-activating factor receptor (Rattus norvegicus) (UniProt P46002); experiment: In vivo dose administered intravenously to inhibit PAF-induced hypotension (PAF-Antagonistic activity) in normotensive rats by 57%.; type: functional, organism-based

Sequence of Platelet-activating factor receptor (Rattus norvegicus) (P46002 whole entry): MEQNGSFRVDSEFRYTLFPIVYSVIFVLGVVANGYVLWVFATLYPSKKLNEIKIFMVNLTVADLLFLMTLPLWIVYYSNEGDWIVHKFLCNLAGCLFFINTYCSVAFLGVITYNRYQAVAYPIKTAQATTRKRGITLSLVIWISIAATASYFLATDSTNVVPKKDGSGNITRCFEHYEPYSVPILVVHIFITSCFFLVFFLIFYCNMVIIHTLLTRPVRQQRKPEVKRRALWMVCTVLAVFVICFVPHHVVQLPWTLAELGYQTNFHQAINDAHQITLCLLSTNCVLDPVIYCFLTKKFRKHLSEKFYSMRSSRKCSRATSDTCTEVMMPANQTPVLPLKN

ID50 [3] | SMILES | ID50 [1] | ID50 [2]
 | N#CC(c1cccnc1)N1CCN(C(=O)Cc2ccc3ccccc3c2)CC1 (stereo not drawn) | 5 mg/kg | 
5 mg/kg | N#CC(c1cccnc1)N1CCN(C(=O)CCCc2ccccc2)CC1 (stereo not drawn) |  | 50 mg/kg
